Experiment [1] deals with T1, Renin (Homo sapiens, UniProt P00797).
T1 sequence (P00797 whole entry): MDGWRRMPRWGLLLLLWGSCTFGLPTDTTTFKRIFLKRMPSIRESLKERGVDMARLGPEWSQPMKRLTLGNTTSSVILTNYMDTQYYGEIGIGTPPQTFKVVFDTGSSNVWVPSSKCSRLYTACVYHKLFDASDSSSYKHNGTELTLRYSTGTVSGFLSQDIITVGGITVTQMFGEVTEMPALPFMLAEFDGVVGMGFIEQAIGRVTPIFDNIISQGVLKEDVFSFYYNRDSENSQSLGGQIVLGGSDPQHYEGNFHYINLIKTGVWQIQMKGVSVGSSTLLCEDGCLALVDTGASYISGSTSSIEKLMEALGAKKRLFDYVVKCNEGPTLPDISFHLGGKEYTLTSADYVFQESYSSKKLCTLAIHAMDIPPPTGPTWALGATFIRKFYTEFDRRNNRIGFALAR
As to the kind of experiment: Inhibitory activity against human renin. The method in brief: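 It was incubated 2 h at 37 °C with compound added in DMSO. Angiotensin I generated, linear over this period, was corrected for endogenous AI and expressed as percent of DMSO control. IC50 was estimated from semilog plots of three or more concentrations.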

Experiment [2] has as its target Renin (monkey). As to the kind of experiment: The compound was tested in vitro for inhibitory activity against Renin in monkey plasma.

As a reminder, the pIC50 is −log10 of the IC50, conventionally taken in molar units.

pIC50: −log10 of the molar value.

As for `CC(C)C[C@H](CC(O)[C@H](CC1CCCCC1)NC(=O)OC(C)(C)C)C(=O)N[C@@H](CC(C)C)C(O)CC(=O)N[C@@H](CC(C)C)C(=O)NCc1ccccc1` (stereo not given in full), in experiment [1], the pIC50 was 5.42.
The compound `CC(C)C[C@H](NC(=O)CC(O)[C@H](CC(C)C)NC(=O)[C@H](Cc1ccccc1)CC(O)[C@H](CC(C)C)NC(=O)OCc1ccccc1)C(=O)NCc1ccccc1` (stereo not given in full) showed a negative logarithm of the IC50 (pIC50) in experiment [1] of 5.08.
Compound `CC(C)C[C@H](NC(=O)CC(O)[C@H](CC(C)C)NC(=O)CCC(=O)[C@H](Cc1ccccc1)NC(=O)OC(C)(C)C)C(=O)NCc1ccccc1` (stereo not given in full) showed a pIC50 in experiment [1] of 4.68.
Regarding `CC(C)C[C@H](CC(O)[C@H](CC(C)C)NC(=O)OCc1ccccc1)C(=O)N[C@@H](CC(C)C)C(O)CC(=O)N[C@@H](CC(C)C)C(=O)NCc1ccccc1` (stereo not given in full), the pIC50 in experiment [1] is 5.17.
On the same count and under the same terms, next, `CC(C)C[C@H](NC(=O)CC(O)[C@H](CC(C)C)NC(=O)CCC[C@H](Cc1ccccc1)NC(=O)OC(C)(C)C)C(=O)NCc1ccccc1` (stereo not given in full): 4.64; `CC(C)C[C@H](NC(=O)C[C@@H](O)C(CC1CCCCC1)NC(=O)CC1OC1[C@H](Cc1ccccc1)NC(=O)OC(C)(C)C)C(=O)NCc1cccc(CN)c1` (stereo not given in full): 6.49; `CC(C)C[C@H](NC(=O)C[C@@H](O)C(CC1CCCCC1)NC(=O)/C=C/C(O)[C@H](Cc1ccccc1)NC(=O)OC(C)(C)C)C(=O)NCc1ccccc1` (stereo not given in full): 7.05.
As to `CC(C)C[C@H](NC(=O)CC(O)[C@H](CC(C)C)NC(=O)CNC(=O)[C@H](Cc1ccccc1)NC(=O)OC(C)(C)C)C(=O)NCc1ccccc1` (stereo not given in full), the negative-log IC50 (pIC50) in experiment [2] was 5.96.
Turning to `CC(C)C[C@H](NC(=O)CC(O)[C@H](CC(C)C)NC(=O)[C@H](Cc1c[nH]cn1)NC[C@H](Cc1ccccc1)NC(=O)OC(C)(C)C)C(=O)NCc1ccccc1` (stereo not given in full), the negative-log IC50 (pIC50) in experiment [1] was 5.42.
Same read-out and setting: next, `CC(C)C[C@H](NC(=O)CC(O)[C@H](CC(C)C)NC(=O)CC(O)C(O)[C@H](CC1CCCCC1)NC(=O)OC(C)(C)C)C(=O)NCc1ccccc1` (stereo not given in full): 5.19; `CC(C)C[C@H](NC(=O)CC(O)[C@H](CC(C)C)NC(=O)CCC(O)[C@H](CC(C)C)NC(=O)OCc1ccccc1)C(=O)NCc1ccccc1` (stereo not given in full): 5.40; `CC(C)C[C@H](NC(=O)CC(O)[C@H](CC(C)C)NC(=O)[C@H](Cc1cnc[nH]1)N(O)C[C@H](Cc1ccccc1)NC(=O)OC(C)(C)C)C(=O)NCc1ccccc1` (stereo not given in full): 5.19.
The compound `CC(C)C[C@H](NC(=O)CC(O)[C@H](CC(C)C)NC(=O)[C@H](Cc1c[nH]cn1)CC(O)[C@H](Cc1ccccc1)NC(=O)OC(C)(C)C)C(=O)NCc1ccccc1` (stereo not given in full) gave a pIC50 in experiment [1] of 6.11.
Same read-out and setting: the result for `CC(C)CC(=O)N[C@@H](Cc1ccccc1)CS(=O)(=O)[C@@H](Cc1ccccc1)C(=O)N[C@@H](CC(C)C)C(O)CC(=O)N[C@@H](C)C(=O)N[C@@H](CC(C)C)C(O)CC(=O)NCc1ccccc1` (stereo not given in full) reads 5.82.
For `CC(C)C[C@H](NC(=O)CC(O)[C@H](CC(C)C)NC(=O)[C@H](Cc1ccccc1)NC[C@H](Cc1ccccc1)NC(=O)OC(C)(C)C)C(=O)NCc1ccccc1` (stereo not given in full), in experiment [1], the pIC50 was 5.38.
On the same count and under the same terms, next, `CC(C)C[C@H](NC(=O)CC(O)[C@H](CC(C)C)NC(=O)C/C=C/[C@H](Cc1ccccc1)NC(=O)OC(C)(C)C)C(=O)NCc1ccccc1` (stereo not given in full): 5.15; `CC(C)C[C@H](NC(=O)C[C@@H](O)C(Cc1ccccc1)NC(=O)C/C=C/[C@H](Cc1ccccc1)NC(=O)OC(C)(C)C)C(=O)NCc1ccccc1` (stereo not given in full): 5.04; `CC(C)C[C@H](NC(=O)CC(O)[C@H](CC(C)C)NC(=O)[C@H](Cc1ccccc1)N(O)C[C@H](Cc1ccccc1)NC(=O)OC(C)(C)C)C(=O)NCc1ccccc1` (stereo not given in full): 4.74.
Take `CC(C)C[C@H](NC(=O)CC(O)[C@H](CC(C)C)NC(=O)[C@H](Cc1ccccc1)[S+]([O-])C[C@H](Cc1ccccc1)NC(=O)OC(C)(C)C)C(=O)NCc1ccccc1` (stereo not given in full): the pIC50 in experiment [1] was 5.27.
Compound `CC(C)C[C@H](NC(=O)C[C@@H](O)C(Cc1ccccc1)NC(=O)CC1OC1[C@H](Cc1ccccc1)NC(=O)OC(C)(C)C)C(=O)NCc1ccccc1` (stereo not given in full) gave a pIC50 in experiment [1] of 5.36.
In turn, `CC(C)CC(=O)N[C@@H](Cc1ccccc1)C1OC1CC(=O)N[C@@H](CC(C)C)C(O)CC(=O)N[C@@H](CC(C)C)C(=O)NCc1ccccc1` (stereo not given in full) gave a pIC50 in experiment [1] of 4.54.
The same measure, in the same setting: the result for `CC(C)C[C@H](NC(=O)CC(O)[C@H](CC(C)C)NC(=O)[C@H](Cc1cnc[nH]1)NC[C@H](CC1CCCCC1)NC(=O)OC(C)(C)C)C(=O)NCc1ccccc1` (stereo not given in full) reads 5.00.
Still for that read-out and setting: next, `CC(C)CC(=O)N[C@H](CN[C@H](C(=O)N[C@@H](CC(C)C)C(O)CC(=O)N[C@@H](CC(C)C)C(=O)NCc1ccccc1)C(C)C)C(C)C` (stereo not given in full): 4.82; `CC(C)C[C@H](NC(=O)C[C@@H](O)C(CC1CCCCC1)NC(=O)CCC[C@H](Cc1ccccc1)NC(=O)OC(C)(C)C)C(=O)NCc1cccc(CN)c1` (stereo not given in full): 6.20.
As to `CC(C)C[C@H](NC(=O)CC(O)[C@H](CC(C)C)NC(=O)/C=C/C(O)[C@H](Cc1ccccc1)NC(=O)OC(C)(C)C)C(=O)NCc1ccccc1` (stereo not given in full), in experiment [1], the pIC50 was 5.68.
Same read-out and setting: the result for `CC(C)C[C@H](NC(=O)C[C@@H](O)C(CC1CCCCC1)NC(=O)CC1OC1[C@H](Cc1ccccc1)NC(=O)OC(C)(C)C)C(=O)NCc1ccccc1` (stereo not given in full) reads 6.28; that for `CC(C)C[C@H](CC(=O)[C@H](CC1CCCCC1)NC(=O)OC(C)(C)C)C(=O)N[C@@H](CC(C)C)C(O)CC(=O)N[C@@H](CC(C)C)C(=O)NCc1ccccc1` (stereo not given in full), 4.59.
On the same count and under the same terms, next, `CC(C)CC(=O)N[C@H](CSCC(=O)N[C@@H](CC(C)C)C(O)CC(=O)N[C@@H](CC(C)C)C(=O)NCc1ccccc1)Cc1ccccc1` (stereo not given in full): 4.74; `CC(C)C[C@H](NC(=O)CC(O)[C@H](CC(C)C)NC(=O)C(O)C(O)C(O)[C@H](Cc1ccccc1)NC(=O)OC(C)(C)C)C(=O)NCc1ccccc1` (stereo not given in full): 4.96; `CC(C)C[C@H](NC(=O)C[C@@H](O)C(CC1CCCCC1)NC(=O)[C@H](Cc1cnc[nH]1)NC[C@H](Cc1ccccc1)NC(=O)OC(C)(C)C)C(=O)NCc1ccccc1` (stereo not given in full): 6.70.
On the same count and under the same terms, the result for `CC(C)C[C@H](NC(=O)C[C@@H](O)C(CC1CCCCC1)NC(=O)CCC(O)[C@H](Cc1ccccc1)NC(=O)OC(C)(C)C)C(=O)NCc1ccccc1` (stereo not given in full) reads 7.21; that for `CC(C)CC(=O)N[C@H](CS[C@@H](Cc1ccccc1)C(=O)N[C@@H](CC(C)C)C(O)CC(=O)N[C@@H](C)C(=O)N[C@@H](CC(C)C)C(O)CC(=O)NCc1ccccc1)Cc1ccccc1` (stereo not given in full), 5.13.
`CC(C)C[C@H](NC(=O)CC(O)[C@H](CC(C)C)NC(=O)CC(O)C(O)[C@H](Cc1ccccc1)NC(=O)OC(C)(C)C)C(=O)NCc1ccccc1` (stereo not given in full) gave a negative logarithm of the IC50 (pIC50) in experiment [1] of 5.85.
`CC(C)CC(=O)N[C@H](/C=C/CC(=O)N[C@@H](CC(C)C)C(O)CC(=O)N[C@@H](CC(C)C)C(=O)NCc1ccccc1)Cc1ccccc1` (stereo not given in full): the negative-log IC50 (pIC50) in experiment [1] was 4.89.
On the same count and under the same terms, next, `CC(C)C[C@H](NC(=O)CC(O)[C@H](CC(C)C)NC(=O)C/C=C\[C@H](Cc1ccccc1)NC(=O)OC(C)(C)C)C(=O)NCc1ccccc1` (stereo not given in full): under 4.00; `CC(C)CC(=O)N[C@@H](Cc1ccccc1)C[S+]([O-])[C@@H](Cc1ccccc1)C(=O)N[C@@H](CC(C)C)C(O)CC(=O)N[C@@H](C)C(=O)N[C@@H](CC(C)C)C(O)CC(=O)NCc1ccccc1` (stereo not given in full): 5.70.
As to `CC(C)C[C@H](NC(=O)C[C@@H](O)C(CC1CCCCC1)NC(=O)CCC(O)[C@H](Cc1ccccc1)NC(=O)OC(C)(C)C)C(=O)NCc1ccc(CN)cc1` (stereo not given in full), the negative logarithm of the IC50 (pIC50) in experiment [1] was 7.66.
In experiment [1], `CC(C)C[C@H](NC(=O)CC(O)[C@H](CC(C)C)NC(=O)[C@@H](CC(=O)[C@H](Cc1ccccc1)NC(=O)OCc1ccccc1)Cc1ccccc1)C(=O)NCc1ccccc1` (stereo not given in full) showed a negative-log IC50 (pIC50) of 4.64.
`CC(C)C[C@H](NC(=O)OCc1ccccc1)C(=O)C[C@@H](Cc1ccccc1)C(=O)N[C@@H](CC(C)C)C(O)CC(=O)N[C@@H](CC(C)C)C(=O)NCc1ccccc1` (stereo not given in full) gave a negative logarithm of the IC50 (pIC50) in experiment [1] of 4.96.
In experiment [1], `CC(C)C[C@H](NC(=O)CC(O)[C@H](CC(C)C)NC(=O)[C@H](Cc1ccccc1)CC(O)[C@H](Cc1ccccc1)NC(=O)OCc1ccccc1)C(=O)NCc1ccccc1` (stereo not given in full) had a pIC50 of 5.43.
`CC(C)C[C@H](NC(=O)C[C@@H](O)C(CC1CCCCC1)NC(=O)C/C=C/[C@H](Cc1ccccc1)NC(=O)OC(C)(C)C)C(=O)NCc1ccccc1` (stereo not given in full) had a pIC50 in experiment [1] of 5.89.
For `CC(C)C[C@H](NC(=O)C[C@@H](O)C(CC1CCCCC1)NC(=O)/C=C/C(O)[C@H](Cc1ccccc1)NC(=O)OC(C)(C)C)C(=O)NCc1ccc(CNC(=O)OCc2ccccc2)cc1` (stereo not given in full), the pIC50 in experiment [1] was 6.33.
For the compound `CC(C)C[C@H](NC(=O)[C@H](C)NC(=O)CC(O)[C@H](CC(C)C)NC(=O)[C@H](Cc1ccccc1)[S+]([O-])C[C@H](Cc1ccccc1)NC(=O)OC(C)(C)C)C(O)CC(=O)NCc1ccccc1` (stereo not given in full), the negative logarithm of the IC50 (pIC50) in experiment [1] is 5.25.
The same measure, in the same setting: the result for `CC(C)C[C@H](NC(=O)CC(O)[C@H](CC(C)C)NC(=O)CC1OC1[C@H](Cc1ccccc1)NC(=O)OC(C)(C)C)C(=O)NCc1ccccc1` (stereo in doubt; 32) reads 5.92; that for `CC(C)C[C@H](NC(=O)CC(O)[C@H](CC(C)C)NC(=O)CC1OC1[C@H](Cc1ccccc1)NC(=O)OC(C)(C)C)C(=O)NCc1ccccc1` (stereo in doubt; 37), under 4.00.
